This passage reports MIC results from ChEMBL document CHEMBL1649253, “New approach for drug susceptibility testing: monitoring the stress response of mycobacteria” (2009).

In brackets after ≈: the same amount, converted by molar mass.

Experiment [1] relates to Mycobacterium tuberculosis. In words: Antibacterial activity against Mycobacterium tuberculosis H37Ra by 7H10 agar plate method. The experiment is classed as functional.
The subject of experiment [2] is Mycobacterium tuberculosis. In words: Antibacterial activity against Mycobacterium tuberculosis H37Ra by broth microdilution method. Format: functional. Summed up: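 Broth microdilution in supplemented 7H9 (complete) medium with twofold drug dilutions. Inoculum 10^6 CFU/ml from cultures grown at 37°C to mid- or late-log phase. Incubated 21 days at 37°C, then turbidity inspected by eye against drug-free controls. MIC is the lowest concentration with no visible growth.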

The subject of experiment [3] is Mycobacterium tuberculosis. In words: Antibacterial activity against Mycobacterium tuberculosis H37Ra by 7H9 broth dilution method. The experiment is classed as functional. For orientation: In broth dilution the organism is exposed to a series of concentrations in liquid medium.
The subject of experiment [4] is Mycobacterium tuberculosis. In words: Antibacterial activity against Mycobacterium tuberculosis H37Ra by BACTEC method. Format: functional.
The test system of experiment [5] is Mycobacterium tuberculosis. In words: Antibacterial activity against Mycobacterium tuberculosis H37Ra by 7H11 agar plate method.
For experiment [6], the system named is Mycobacterium tuberculosis. In words: Antibacterial activity against Mycobacterium tuberculosis H37Ra by BACTEC MGIT 960 method. Format: functional.

Regarding `CC[C@@H](CO)NCCN[C@@H](CC)CO` [ETHAMBUTOL], the MIC – broadly, the lowest concentration that inhibits growth of the organism – in experiment [1] was 5 µg/mL (≈ 24.5 µM); in experiment [2] it was 5 µg/mL (≈ 24.5 µM); in experiment [3] it was 2 µg/mL (≈ 9.79 µM).

Consider `NNC(=O)c1ccncc1` [ISONIAZID], for which the MIC is 0.03 µg/mL (≈ 0.219 µM) in experiment [4], 0.2 µg/mL (≈ 1.46 µM) in experiment [1], 0.2 µg/mL (≈ 1.46 µM) in experiment [2] and 0.25 µg/mL (≈ 1.82 µM) in experiment [3].

On to `NC(=O)c1cnccn1` [PYRAZINAMIDE], for which the MIC in experiment [5] came out at 50 µg/mL (≈ 406 µM); in experiment [6], 20 µg/mL (≈ 162 µM); in experiment [2], 50 µg/mL (≈ 406 µM).

As for `CO[C@H]1/C=C/O[C@@]2(C)Oc3c(C)c(O)c4c(O)c(c(/C=N/N5CCN(C)CC5)c(O)c4c3C2=O)NC(=O)/C(C)=C\C=C\[C@H](C)[C@H](O)[C@@H](C)[C@@H](O)[C@@H](C)[C@H](OC(C)=O)[C@@H]1C` [RIFAMPIN], the MIC in experiment [4] was determined as 0.25 µg/mL (≈ 0.304 µM); in experiment [1], 0.2 µg/mL (≈ 0.243 µM); in experiment [2] it was 0.2 µg/mL (≈ 0.243 µM); in experiment [3] it was 0.125 µg/mL (≈ 0.152 µM).
